Source: ChEMBL document CHEMBL1255388, “Antimalarial asexual stage-specific and gametocytocidal activities of HIV protease inhibitors” (Antimicrob Agents Chemother, 2010)
Calls of active or inactive are those of the source. The calls are words filed in the database; no cut-off is given here.

Legend:
Type in all cases: functional, organism-based
Plasmodium falciparum [1] = assay: Antigametocyte activity against Plasmodium falciparum harboring GFP-tagged Pfs16 protein assessed as reduction in number of gametocytes after 40 hrs by [3H]hypoxanthine incorporation assay
Plasmodium falciparum [2] = assay: Antimicrobial activity against chloroquine-sensitive Plasmodium falciparum 3D7 after 48 hrs; conditions: 3D7, 48 h
Outline: (§1)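 In vitro growth inhibition of P. falciparum asexual cultures. Concentrations giving 10, 50 and 90% inhibition (± SE) were obtained by nonlinear regression curve fitting. Each assay was run in triplicate on at least two separate occasions.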

Plasmodium falciparum [3] = assay: Antimicrobial activity against chloroquine-sensitive Plasmodium falciparum D10 after 48 hrs; conditions: D10, 48 h; outline: as §1
Plasmodium falciparum [4] = assay: Antimicrobial activity against Plasmodium falciparum harboring […]-tagged Pfs16 protein after 48 hrs; outline: as §1
Plasmodium falciparum [5] = assay: Antigametocyte activity against Plasmodium falciparum D10 trophozoites assessed as inhibition of parasite growth at 50 nM after 1 to 8 hrs
Outline: (§2)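 Synchronized D10 cultures exposed to drug at 0 h (ring), 24 h (trophozoite) or 36 h (schizont) postsynchronization. After exposure, parasites washed, resuspended in drug-free medium and labelled with 0.5 μCi/well [3H]hypoxanthine for 40 h. Uptake compared with vehicle controls. Triplicate wells, repeated on at least two separate occasions.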

Plasmodium falciparum [6] = assay: Antigametocyte activity against Plasmodium falciparum D10 schizonts assessed as inhibition of parasite growth at 50 nM after 1 to 8 hrs; outline: as §2
Plasmodium falciparum [7] = assay: Antigametocyte activity against ring stage Plasmodium falciparum D10 assessed as inhibition of parasite growth at 50 nM after 1 to 8 hrs; outline: as §2
Plasmodium falciparum [8] = assay: Antigametocyte activity against drug-resistant ring stage Plasmodium falciparum Dd2 […] assessed as inhibition of parasite growth at 50 nM after 1 to 8 hrs
Outline: (§3)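 Synchronized P. falciparum cultures were drug-exposed at 0 (ring), 24 (trophozoite) or 36 h (schizont) post-synchronization. They were then washed, resuspended in drug-free medium and seeded with 0.5 μCi/well [3H]hypoxanthine for 40 h. Incorporation was compared with vehicle controls. Triplicate, on at least two separate occasions.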

Plasmodium falciparum [9] = assay: Antigametocyte activity against drug-resistant Plasmodium falciparum Dd2 trophozoites assessed as inhibition of parasite growth at 50 nM after 1 to 8 hrs; outline: as §3
Plasmodium falciparum [10] = assay: Antigametocyte activity against drug-resistant Plasmodium falciparum Dd2 schizonts assessed as inhibition of parasite growth at 50 nM after 1 to 8 hrs; outline: as §3
Plasmodium falciparum [11] = assay: Antigametocyte activity against ring stage Plasmodium falciparum D10 assessed as inhibition of parasite growth at 20 uM after 1 to 8 hrs; outline: as §2
Plasmodium falciparum [12] = assay: Antigametocyte activity against drug-resistant Plasmodium falciparum Dd2 trophozoites assessed as inhibition of parasite growth at 20 uM after 1 to 8 hrs; outline: as §3
Plasmodium falciparum [13] = assay: Antigametocyte activity against drug-resistant Plasmodium falciparum Dd2 schizonts assessed as inhibition of parasite growth at 20 uM after 1 to 8 hrs; outline: as §3
Plasmodium falciparum [14] = assay: Antigametocyte activity against drug-resistant ring stage Plasmodium falciparum Dd2 assessed as inhibition of parasite growth at 20 uM after 1 to 8 hrs; outline: as §3
Plasmodium falciparum [15] = assay: Antigametocyte activity against Plasmodium falciparum D10 trophozoites assessed as inhibition of parasite growth at 20 uM after 1 to 8 hrs; outline: as §2
Plasmodium falciparum [16] = assay: Antigametocyte activity against Plasmodium falciparum D10 schizonts assessed as inhibition of parasite growth at 20 uM after 1 to 8 hrs; outline: as §2
Plasmodium falciparum [17] = assay: Antigametocyte activity against drug-resistant Plasmodium falciparum Dd2 trophozoites assessed as inhibition of parasite growth at 150 uM after 1 to 8 hrs; outline: as §3
Plasmodium falciparum [18] = assay: Antigametocyte activity against drug-resistant Plasmodium falciparum Dd2 schizonts assessed as inhibition of parasite growth at 150 uM after 1 to 8 hrs; outline: as §3
Plasmodium falciparum [19] = assay: Antigametocyte activity against drug-resistant ring stage Plasmodium falciparum Dd2 assessed as inhibition of parasite growth at 150 uM after 1 to 8 hrs; outline: as §3
Plasmodium falciparum [20] = assay: Antigametocyte activity against Plasmodium falciparum harboring GFP-tagged Pfs16 protein assessed as inhibition of [3H]hypoxanthine incorporation after 40 hrs
Plasmodium falciparum [21] = assay: Antigametocyte activity against Plasmodium falciparum D10 trophozoites assessed as inhibition of parasite growth at 150 uM after 1 to 8 hrs; outline: as §2
Plasmodium falciparum [22] = assay: Antimicrobial activity against chloroquine-resistant Plasmodium falciparum Dd2 after 48 hrs; conditions: Dd2, 48 h; outline: as §1
Plasmodium falciparum [23] = assay: Antigametocyte activity against Plasmodium falciparum D10 schizonts assessed as inhibition of parasite growth at 150 uM after 1 to 8 hrs; outline: as §2
Plasmodium falciparum [24] = assay: Antigametocyte activity against ring stage Plasmodium falciparum D10 assessed as inhibition of parasite growth at 150 uM after 1 to 8 hrs; outline: as §2
Plasmodium falciparum [25] = assay: Antigametocyte activity against drug-resistant Plasmodium falciparum Dd2 trophozoites assessed as inhibition of parasite growth at 40 uM after 1 to 8 hrs; outline: as §3
Plasmodium falciparum [26] = assay: Antigametocyte activity against drug-resistant Plasmodium falciparum Dd2 schizonts assessed as inhibition of parasite growth at 40 uM after 1 to 8 hrs; outline: as §3
Plasmodium falciparum [27] = assay: Antigametocyte activity against drug-resistant ring stage Plasmodium falciparum Dd2 assessed as inhibition of parasite growth at 40 uM after 1 to 8 hrs; outline: as §3
Plasmodium falciparum [28] = assay: Antigametocyte activity against Plasmodium falciparum D10 trophozoites assessed as inhibition of parasite growth at 40 uM after 1 to 8 hrs; outline: as §2
Plasmodium falciparum [29] = assay: Antigametocyte activity against Plasmodium falciparum D10 schizonts assessed as inhibition of parasite growth at 40 uM after 1 to 8 hrs; outline: as §2
Plasmodium falciparum [30] = assay: Antigametocyte activity against ring stage Plasmodium falciparum D10 assessed as inhibition of parasite growth at 40 uM after 1 to 8 hrs; outline: as §2

CC(C)c1nc(CN(C)C(=O)N[C@H](C(=O)N[C@@H](Cc2ccccc2)C[C@H](O)[C@H](Cc2ccccc2)NC(=O)OCc2cncs2)C(C)C)cs1 [RITONAVIR]
inhibition (Plasmodium falciparum [1]): Dose-dependent effect
EC50 (Plasmodium falciparum [2]): 3000 nM
EC50 (Plasmodium falciparum [3]): 3000 nM
EC50 (Plasmodium falciparum [4]): 5000 nM

CCN(CC)CCCC(C)Nc1ccnc2cc(Cl)ccc12 (configuration not stated) [CHLOROQUINE]
inhibition (Plasmodium falciparum [5]): Active
inhibition (Plasmodium falciparum [6]): Active
inhibition (Plasmodium falciparum [7]): inactive
inhibition (Plasmodium falciparum [8]): inactive
inhibition (Plasmodium falciparum [9]): Active
inhibition (Plasmodium falciparum [10]): Active
EC50 (Plasmodium falciparum [2]): 25 nM
EC50 (Plasmodium falciparum [3]): 23 nM
EC50 (Plasmodium falciparum [4]): 23 nM

Cc1cccc(C)c1OCC(=O)N[C@@H](Cc1ccccc1)[C@@H](O)C[C@H](Cc1ccccc1)NC(=O)[C@H](C(C)C)N1CCCNC1=O [LOPINAVIR]
inhibition (Plasmodium falciparum [11]): inactive
inhibition (Plasmodium falciparum [12]): Active
inhibition (Plasmodium falciparum [13]): Active
inhibition (Plasmodium falciparum [14]): inactive
inhibition (Plasmodium falciparum [1]): Dose-dependent effect
EC50 (Plasmodium falciparum [2]): 2000 nM
EC50 (Plasmodium falciparum [3]): 2000 nM
EC50 (Plasmodium falciparum [4]): 3000 nM
inhibition (Plasmodium falciparum [15]): Active
inhibition (Plasmodium falciparum [16]): Active

CCC[C@@]1(CCc2ccccc2)CC(O)=C([C@H](CC)c2cccc(NS(=O)(=O)c3ccc(C(F)(F)F)cn3)c2)C(=O)O1
inhibition (Plasmodium falciparum [17]): Active
inhibition (Plasmodium falciparum [18]): Active
inhibition (Plasmodium falciparum [19]): inactive
inhibition (Plasmodium falciparum [20]): Active
inhibition (Plasmodium falciparum [1]): Dose-dependent effect
inhibition (Plasmodium falciparum [21]): Active
EC50 (Plasmodium falciparum [22]): 21000 nM
EC50 (Plasmodium falciparum [2]): 20000 nM
EC50 (Plasmodium falciparum [3]): 12000 nM
EC50 (Plasmodium falciparum [4]): 18000 nM
inhibition (Plasmodium falciparum [23]): Active
inhibition (Plasmodium falciparum [24]): inactive

CC(C)(C)NC(=O)[C@@H]1C[C@@H]2CCCC[C@@H]2CN1C[C@@H](O)[C@H](Cc1ccccc1)NC(=O)[C@H](CC(N)=O)NC(=O)c1ccc2ccccc2n1
inhibition (Plasmodium falciparum [25]): Active
inhibition (Plasmodium falciparum [26]): Active
inhibition (Plasmodium falciparum [27]): inactive
inhibition (Plasmodium falciparum [1]): Dose-dependent effect
EC50 (Plasmodium falciparum [2]): 3000 nM
EC50 (Plasmodium falciparum [3]): 3000 nM
EC50 (Plasmodium falciparum [4]): 5000 nM
inhibition (Plasmodium falciparum [24]): Active
inhibition (Plasmodium falciparum [28]): Active
inhibition (Plasmodium falciparum [29]): inactive
inhibition (Plasmodium falciparum [30]): inactive

CC(C)CN(C[C@@H](O)[C@H](Cc1ccccc1)NC(=O)O[C@H]1CO[C@H]2OCC[C@H]21)S(=O)(=O)c1ccc(N)cc1
EC50 (Plasmodium falciparum [22]): 70000 nM
